GC-B act: GC-B (human) receptor activation; hit rate 0.11% among 370,000; activation, % at 10 µM; HEK293-GC-B cells, CNP EC30, cGMP TR-FRET; 0% at EC30 CNP, 100% saturating CNP; P20594;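 active = activation at 10 µM reaching about 35% in either raw or pattern-adjusted values, limit read from the data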
Target sequence (P20594 whole entry, looked up): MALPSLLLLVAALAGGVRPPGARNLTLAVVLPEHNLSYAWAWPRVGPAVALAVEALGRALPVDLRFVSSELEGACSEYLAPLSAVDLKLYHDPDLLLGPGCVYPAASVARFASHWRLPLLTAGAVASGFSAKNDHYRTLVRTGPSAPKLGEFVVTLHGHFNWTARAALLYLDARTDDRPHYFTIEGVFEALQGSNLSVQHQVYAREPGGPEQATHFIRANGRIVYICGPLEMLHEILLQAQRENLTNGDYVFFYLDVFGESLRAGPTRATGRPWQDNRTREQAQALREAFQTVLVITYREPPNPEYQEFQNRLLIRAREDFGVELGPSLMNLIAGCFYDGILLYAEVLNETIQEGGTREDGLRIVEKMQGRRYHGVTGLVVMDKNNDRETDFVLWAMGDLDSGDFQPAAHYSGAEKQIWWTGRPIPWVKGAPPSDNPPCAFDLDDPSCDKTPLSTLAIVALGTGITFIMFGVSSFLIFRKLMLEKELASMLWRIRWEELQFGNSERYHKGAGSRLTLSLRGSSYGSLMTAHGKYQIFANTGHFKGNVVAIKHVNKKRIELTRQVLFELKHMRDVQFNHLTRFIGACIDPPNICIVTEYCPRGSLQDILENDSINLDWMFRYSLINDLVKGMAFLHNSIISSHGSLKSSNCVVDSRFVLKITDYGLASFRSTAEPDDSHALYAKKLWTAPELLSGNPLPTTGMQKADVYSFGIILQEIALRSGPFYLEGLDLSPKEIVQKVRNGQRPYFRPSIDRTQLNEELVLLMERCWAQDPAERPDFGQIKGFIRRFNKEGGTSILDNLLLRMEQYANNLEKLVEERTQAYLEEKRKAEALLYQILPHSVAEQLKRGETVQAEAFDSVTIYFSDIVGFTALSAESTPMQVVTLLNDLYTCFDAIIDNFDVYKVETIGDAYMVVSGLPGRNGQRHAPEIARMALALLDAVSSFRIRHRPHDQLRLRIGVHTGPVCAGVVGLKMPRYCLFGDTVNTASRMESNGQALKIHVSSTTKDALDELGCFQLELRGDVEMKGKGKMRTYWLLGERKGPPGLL
N-glyco inh: N-linked glycosylation inhibition; D54 ERlucT glycosylation luciferase reporter, 24 h; percent of 100 nM tunicamycin response; reporter increase, % at 12.5 µM; hit rate 0.23% among 360,000; AID 588692;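 active = mean luciferase reporter signal, scaled so untreated is 0 and the glycosylation-blocking control 100, at or above a set limit in every replicate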;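 also: luciferase carries N-glycosylation sites so blocking glycosylation raises the light; 0% = median of neutral control wells and 100% = median of 100 nM tunicamycin wells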
Vif inh: inhibitors of HIV Vif | HEK293T cells, Vif self-association by quenched fluorescence, imaging, 24 h | hit rate 0.35% among 340,000 | inhibition, % at 7.49 µM; in the data active = inhibition above about 50%, passing the limit was not always enough
NPR1 activator: GC-A (human) enzyme activation. HEK293 GC-A cells, cGMP TR-FRET, EC30 ANP; 0% at EC30 ANP, 100% saturating ANP. hit rate 0.14% among 370,000. AID 1671463. P16066. activation, % at 10 µM; in the data active = activation above about 40%
Xi reactivation: X-chromosome reactivation activator; activation, % at 7.58 µM; XiGFP mouse fibroblasts, % GFP-positive cells imaging, 3 d; cells co-treated with 5-aza-dC sensitizer; scaled so ellipticine positive control = 100%; hit rate 0.055% among 360,000; AID 743238;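 active = mean normalized replicate activation at least 10% and every replicate at or above 10%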;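 also: 0% = median of on-plate neutral control wells and 100% = ellipticine 6 µM median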
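Schedule: 3 d treatment, 15 min room-temperature fixation; system: 68-5-11 XiGFP fibroblast line; buffer or medium: DMEM plus 5-aza-dC sensitizer; control set: ellipticine 6 µM positive control; compound: one concentration, pinned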
CaV13 ICDI inh: Disruptors of the CACNA1D IQ motif to Ca2+-dependent inactivation inhibitor domain association, primary screening, Förster resonance energy transfer in intact living … | inhibition, % at 12.3 µM | hit rate 0.098% among 340,000 | HEK cells, CFP/YFP FRET ICDI-IQ, plate reader, 10 min; percent FRET-ratio fall versus neutral wells;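 active = mean replicate inhibition of at least 30% and at least 1% of replicates passing that level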;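 also: 0% = median of the neutral control wells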
The depositor's hits bear a star. This is a sample that favours compounds with a hit; in the whole collection about 0.7% have one here.

How did O=C(NCc1ccccc1Cl)c1cccc2c1C(=O)c1ccc(-c3ccc(OC(F)(F)F)cc3)cc1S2(=O)=O do in these assays?
N-glyco inh: 304*; Vif inh: -1

Results for Cc1ccc(CNc2nc(-c3cccs3)nc3ccccc23)cc1 ?
GC-B act: 39*; N-glyco inh: -1; Vif inh: 9; NPR1 activator: 30; Xi reactivation: 0; CaV13 ICDI inh: -5

Results for Cc1noc(C)c1S(=O)(=O)Nc1ccc2c(c1)C(=O)N([C@H](C)CO)C[C@H](C)[C@H](CN(C)Cc1ccc3c(c1)OCO3)OCCCC[C@H](C)O2 ?
Xi reactivation: 0

What do the screens show for `CN(C)c1ccc2c(c1)[C@H]1C[C@H](CC(=O)NCC3CC3)O[C@H](CO)[C@H]1O2`?
Xi reactivation: 0

How did Cc1noc(C)c1NC(=O)N[C@H]1C=C[C@H](CC(=O)NCCCN(C)C)O[C@H]1CO do in these assays?
Xi reactivation: 0

How did COc1ccc(-c2ccc3c(N)c(C(=O)c4ccc(OC)c(OC)c4)sc3n2)cc1 do in these assays?
GC-B act: -6; N-glyco inh: 6; Vif inh: 148*; NPR1 activator: 3; CaV13 ICDI inh: -28

What do the screens show for `CCNc1nc2nc3ccc(C)cn3c(=O)c2cc1C(=O)NCC1CCCO1` (stereo not drawn)?
GC-B act: 0; N-glyco inh: 2; Vif inh: -4; NPR1 activator: 17; Xi reactivation: 0; CaV13 ICDI inh: active

Results for C[C@@H]1CN([C@@H](C)CO)C(=O)Cc2cc(NC(=O)CCCN(C)C)ccc2O[C@@H]1CN(C)S(=O)(=O)c1cccs1 ?
Xi reactivation: 1

Results for O=C(Cc1ccccc1)N1CC2(C1)[C@@H](c1ccccc1)[C@@H](CO)N2S(=O)(=O)Cc1ccccc1 ?
Xi reactivation: 0

How did C[C@H](CO)N1C[C@H](C)[C@H](CN(C)S(=O)(=O)c2ccc(F)cc2)Oc2ccc(NC(=O)Nc3ccccc3)cc2C1=O do in these assays?
Xi reactivation: -1

What do the screens show for `COc1ccc(C2Nc3ccc4ccccc4c3-c3c2c(=O)oc2ccccc32)cc1` (stereo not drawn)?
GC-B act: -6; N-glyco inh: 109*; Vif inh: 4; NPR1 activator: -8

What do the screens show for `CCc1nnc2n1N=C(c1ccc([N+](=O)[O-])cc1)CS2`?
GC-B act: 1; N-glyco inh: 1; Vif inh: -5; NPR1 activator: 0; Xi reactivation: 0; CaV13 ICDI inh: -4

Results for CCOc1cc(N2CCOCC2)c(OCC)cc1NC(=O)c1[nH]c(C)c(C(C)=O)c1C ?
GC-B act: 3; N-glyco inh: 29*; Vif inh: 8; NPR1 activator: 8; Xi reactivation: 0; CaV13 ICDI inh: -6

How did CCN1/C(=C2/SC(=S)N(NC(C)=O)C2=O)Sc2ccc(OC)cc21 do in these assays?
GC-B act: 5; N-glyco inh: -1; Vif inh: 71*; NPR1 activator: 0; Xi reactivation: 0; CaV13 ICDI inh: -5

What do the screens show for `COc1ccc(-c2cnc3c(c2)C(=O)N([C@@H](C)CO)C[C@H](C)[C@@H](CN(C)C(=O)Cc2ccncc2)O3)cc1`?
Xi reactivation: 0

How did CCCN1C2CCCC1CC(NC(=O)Nc1cccc(C(C)=O)c1)C2 (stereo not drawn) do in these assays?
GC-B act: 2; N-glyco inh: 3; Vif inh: -13; NPR1 activator: -3; CaV13 ICDI inh: -3

How did CN1CCN(C(c2ccc(C(F)(F)F)cc2)c2cc(Cl)c3cccnc3c2O)CC1 (stereo not drawn) do in these assays?
GC-B act: -7; NPR1 activator: -2; Xi reactivation: 1; CaV13 ICDI inh: -9

What do the screens show for `CCCn1cnc2c(=S)nc(N)[nH]c21`?
GC-B act: 44*; N-glyco inh: -1; Vif inh: 22; NPR1 activator: 43*; Xi reactivation: 0; CaV13 ICDI inh: -6

How did CNC[C@H]1Oc2ncc(C3=CCCC3)cc2C(=O)N([C@@H](C)CO)C[C@H]1C do in these assays?
Xi reactivation: -1

How did Cc1noc(C)c1S(=O)(=O)N(C)C[C@@H]1OCCCC[C@@H](C)Oc2ccc(NC(=O)Nc3ccc(F)cc3)cc2C(=O)N([C@@H](C)CO)C[C@@H]1C do in these assays?
Xi reactivation: 0

What do the screens show for `O=C(N/N=C/c1ccc(O)cc1O)C(=O)N/N=C/c1ccc(O)cc1O`?
GC-B act: 0; N-glyco inh: 3; Vif inh: 62*; NPR1 activator: -3; Xi reactivation: 1; CaV13 ICDI inh: -6

How did CC(=O)c1sc(C(C)(C)C)cc1NC(=O)c1ccccc1C(=O)O do in these assays?
GC-B act: 26; N-glyco inh: 3; NPR1 activator: 47*; Xi reactivation: 0; CaV13 ICDI inh: -3

How did CCCCCCC(=O)N(O)C1CC(=O)N(c2ccc(F)cc2)C1=O (stereo not drawn) do in these assays?
GC-B act: 2; N-glyco inh: 78*; Vif inh: 39; NPR1 activator: 8; Xi reactivation: 0; CaV13 ICDI inh: -5

Results for C[C@@H]1CN([C@H](C)CO)C(=O)c2cc(C#C[C@@H](C)O)cnc2O[C@H]1CN(C)C(=O)Cc1ccccn1 ?
Xi reactivation: -1

What do the screens show for `COc1ccc(CN2C[C@H](C)[C@@H](OC)CN(C)C(=O)c3cc(NC(C)=O)ccc3OC[C@@H]2C)cc1`?
Xi reactivation: 1

Results for C[C@@H]1CCCCO[C@H](CN(C)C(=O)Nc2cccc3ccccc23)[C@@H](C)CN([C@H](C)CO)C(=O)c2cc(NC(=O)c3ccncc3)ccc2O1 ?
Xi reactivation: -1

How did CCCOc1ccccc1N/C(N)=N/c1nc(C)cc(C)n1 do in these assays?
GC-B act: 0; N-glyco inh: 2; Vif inh: 4; NPR1 activator: -4; Xi reactivation: 0; CaV13 ICDI inh: 9

How did CCCCn1nnc(NC(=O)C(c2ccccc2)c2ccccc2)n1 do in these assays?
GC-B act: -3; N-glyco inh: -3; Vif inh: 4; NPR1 activator: 1; Xi reactivation: -1; CaV13 ICDI inh: -6

Results for CCCCCCSc1cc(-c2nc3cnccn3c2NCCCC)ccc1OC ?
N-glyco inh: -6; Vif inh: 3

How did O=C(C[C@@H]1CC[C@@H]2[C@H](COC[C@H](O)CN2CCc2ccccc2)O1)NCc1ccc(Oc2ccccc2)cc1 do in these assays?
Xi reactivation: 0

What do the screens show for `Cc1cccc(NC(=S)N/N=C/c2ccc([N+](=O)[O-])s2)c1`?
GC-B act: -8; N-glyco inh: -9; Vif inh: 1; NPR1 activator: -2; CaV13 ICDI inh: -6
